Measured values taken from ChEMBL document CHEMBL2157993, “Urea-based inhibitors of Trypanosoma brucei methionyl-tRNA synthetase: selectivity and in vivo characterization” (J Med Chem, 2012).
Activity calls are given as the source filed them. No cut-off for these calls is given here.

Tests used:
Trypanosoma brucei [1] = assay: Binding affinity to Trypanosoma brucei MetRS at 100 uM by thermal shift assay
Procedure, shortened: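 Thermal shift (ΔTm) read-out with T. brucei MetRS at 0.4 mg/ml and 5% DMSO; otherwise per an earlier protocol. The test agent was at the single concentration in the curator's line. Repeated three times independently.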

[2] = Inhibition of Trypanosoma brucei MetRS aminoacylation activity assessed as reduction in [3H]methionine incorporation into Escherichia coli tRNA pre-incubated for 15 mins before tRNA addition and measured after 120 mins by scintillation counting
Procedure, shortened: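 Recombinant enzyme at 10 nM, preincubated 15 min with 12-point two-fold inhibitor dilutions in 25 mM HEPES pH 7.9, 10 mM MgCl2, 50 mM KCl, spermine, BSA, DTT, 1% DMSO and pyrophosphatase. Reaction started with 400 μg/mL E. coli tRNA, 0.1 mM ATP and 250 nM [3H]methionine, run 120 min at room temperature. TCA-precipitated and filtered for scintillation counting. Quadruplicate, with IC50 by sigmoidal fit.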

[3] = Selectivity ratio of IC50 for human MetRS to IC50 for Trypanosoma brucei MetRS
Procedure, shortened: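 Ratio of the human mitochondrial MetRS IC50 to the T. brucei MetRS IC50, each from a [3H]methionine aminoacylation assay.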

[4] = tested on: Trypanosoma brucei brucei; assay: Growth inhibition of Trypanosoma brucei brucei 427 blood stream forms after 48 hrs by alamar blue assay; type: functional, organism-based; details: Trypanosoma brucei, 427, 48 h
Procedure, shortened: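 Strain 427 bloodstream forms cultured in HMI-9 with 10% FBS at 37°C, 5% CO2. Triplicate wells seeded at 5×10^4 trypomastigotes with serial compound dilutions from 20 mM DMSO stocks. AlamarBlue read-out at 48 h, with pentamidine as the positive control.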

HepG2 = assay: Cytotoxicity against human HepG2 cells incubated for 48 hrs by alamar blue assay; type: cell-based; details: HepG2, 48 h
Procedure, shortened: (§1)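 […] cells in RPMI or HepG2 cells in DMEM/F-12, each with 10% serum, seeded at 5×10^3 per well. Exposed to serial compound dilutions for 48 h.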

[5] = Cytotoxicity against human CRL8155 cells incubated for 48 hrs by alamar blue assay; type: cell-based; details: CRL8155, 48 h; procedure, shortened: as §1
[6] = Permeability across MDCK2-MDR1 cells expressing MDR1 at 3 uM in absence of 2 uM P-gp inhibitor Elacridal by mass spectroscopy; type: ADME, cell-based, Canis lupus familiaris; details: dog, mdck-ii
Procedure, shortened: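 MDR1-MDCKII cells seeded on Transwell inserts and assayed 3 days later at 37°C in HBSS with glucose and HEPES. Monolayers preincubated about 30 min with or without 2 μM elacridar, then given compound at 3 μM final (apical). After 60 min shaking, both chambers were sampled for MS. Integrity checked by Lucifer Yellow and TEER. Triplicate. Papp(A-B) and AQ calculated.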

[7] = target: ATP-dependent translocase ABCB1 (Homo sapiens, UniProt P08183); assay: Binding affinity to MDR1 expressed in MDCK2 cells assessed as absorptive quotient at 3 uM in absence of 2 uM by mass spectroscopy; type: ADME, cell-based; details: dog, mdck-ii
Procedure, shortened: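 Monolayers preincubated about 30 min with or without 2 μM elacridar, then given compound at 3 μM final (apical). After 60 min shaking, both chambers were sampled for MS. Integrity checked by Lucifer Yellow and TEER. Triplicate. Papp(A-B) and AQ calculated.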

Mus musculus [8] = assay: Cmax in mouse at 50 mg/kg, po administered as single dose measured over 6 hrs by MS/MS method; type: ADME, organism-based; set-up: dose 50 mg/kg, route oral; details: in vivo, 6 h
Procedure, shortened: (§2)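 Mice, three per group, given one oral dose of 50 mg/kg in 5% DMSO, 3% EtOH, 7% Tween 80 in saline. Tail-snip blood taken at 0.5, 1, 2, 3, 4 and 6 h. Plasma extracted with acetonitrile and quantified by LC-MS/MS.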

[9] = Tmax in mouse at 50 mg/kg, po administered as single dose measured over 6 hrs by MS/MS method; type: ADME, organism-based; set-up: dose 50 mg/kg, route oral; details: in vivo; procedure, shortened: as §2
Mus musculus [10] = assay: Half life in mouse at 50 mg/kg, po administered as single dose measured over 6 hrs by MS/MS method; type: ADME, organism-based; set-up: dose 50 mg/kg, route oral; details: in vivo, 6 h; procedure, shortened: as §2
Mus musculus [11] = assay: AUC in mouse at 50 mg/kg, po administered as single dose measured over 6 hrs by MS/MS method; type: ADME, organism-based, Plasma; set-up: time < 6 hr, dose 50 mg/kg, route oral; details: in vivo, 6 h; procedure, shortened: as §2
[12] = tested on: Trypanosoma brucei rhodesiense; assay: Antiparasitic activity against Trypanosoma brucei rhodesiense STIB900 infected in Swiss Webster mouse assessed as reduction in parasitemia at 50 mg/kg, po dosed 24 hrs post infection every 12 hrs for 4 days measured 48 hrs post infection by microscopy; type: functional; set-up: scale not given: the % may be the effect or the level left
Procedure, shortened: (§3)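 Female Swiss Webster (CFW) mice, 6-8 weeks old, five per group. Each infected IP at time 0 with 1×10^4 bloodstream-form STIB900 in 0.2 ml. Compound in 5% DMSO, 3% EtOH, 7% Tween 80 in saline, given by oral gavage (0.2 mL). Vehicle-only group dosed alongside. Parasitemia read daily by wet-mount microscopy of tail blood. Unpaired t-tests per day.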

[13] = tested on: Trypanosoma brucei rhodesiense; assay: Antiparasitic activity against Trypanosoma brucei rhodesiense STIB900 blood stream forms incubated for 48 hrs by alamar blue assay; type: functional, organism-based; details: STIB900, 48 h
Mus musculus [14] = assay: Toxicity in Trypanosoma brucei rhodesiense STIB900 infected Swiss Webster mouse at 50 mg/kg, po dosed 24 hrs post infection every 12 hrs for 4 days; type: organism-based; set-up: dose 50 mg/kg, route oral; details: in vivo
Mus musculus [15] = assay: Time duration for plasma concentration staying above IC50 in Trypanosoma brucei rhodesiense STIB900 infected Swiss Webster mouse at 50 mg/kg, po dosed 24 hrs post infection every 12 hrs for 4 days
Trypanosoma brucei [16] = assay: Inhibition of protein synthesis in Trypanosoma brucei assessed as reduction in [3H]L-histidine incorporation into proteins incubated for 4 hrs by scintillation counting; type: functional, organism-based
[17] = Selectivity index, ratio of EC50 for human CRL8155 cells to EC50 for Trypanosoma brucei brucei 427; type: toxicity; details: read-out: Ratio EC50
[18] = Selectivity index, ratio of EC50 for human HepG2 cells to EC50 for Trypanosoma brucei brucei 427; type: toxicity, cell-based; details: read-out: Ratio EC50
[19] = tested on: Trypanosoma brucei rhodesiense; assay: Antiparasitic activity against Trypanosoma brucei rhodesiense STIB900 infected in Swiss Webster mouse assessed as reduction in parasitemia at 50 mg/kg, po dosed 24 hrs post infection every 12 hrs for 4 days measured 72 hrs post infection by microscopy; type: functional; set-up: scale not given: the % may be the effect or the level left; procedure, shortened: as §3
[20] = tested on: Trypanosoma brucei rhodesiense; assay: Antiparasitic activity against Trypanosoma brucei rhodesiense STIB900 infected in Swiss Webster mouse assessed as reduction in parasitemia at 50 mg/kg, po dosed 24 hrs post infection every 12 hrs for 4 days measured 96 hrs post infection by microscopy; type: functional; set-up: scale not given: the % may be the effect or the level left; procedure, shortened: as §3
[21] = tested on: Trypanosoma brucei rhodesiense; assay: Antiparasitic activity against Trypanosoma brucei rhodesiense STIB900 infected in Swiss Webster mouse assessed as reduction in parasitemia at 50 mg/kg, po dosed 24 hrs post infection every 12 hrs for 4 days measured 120 hrs post infection by microscopy; type: functional, organism-based; set-up: dose 50 mg/kg

ATP-dependent translocase ABCB1, sequence (P08183 whole entry): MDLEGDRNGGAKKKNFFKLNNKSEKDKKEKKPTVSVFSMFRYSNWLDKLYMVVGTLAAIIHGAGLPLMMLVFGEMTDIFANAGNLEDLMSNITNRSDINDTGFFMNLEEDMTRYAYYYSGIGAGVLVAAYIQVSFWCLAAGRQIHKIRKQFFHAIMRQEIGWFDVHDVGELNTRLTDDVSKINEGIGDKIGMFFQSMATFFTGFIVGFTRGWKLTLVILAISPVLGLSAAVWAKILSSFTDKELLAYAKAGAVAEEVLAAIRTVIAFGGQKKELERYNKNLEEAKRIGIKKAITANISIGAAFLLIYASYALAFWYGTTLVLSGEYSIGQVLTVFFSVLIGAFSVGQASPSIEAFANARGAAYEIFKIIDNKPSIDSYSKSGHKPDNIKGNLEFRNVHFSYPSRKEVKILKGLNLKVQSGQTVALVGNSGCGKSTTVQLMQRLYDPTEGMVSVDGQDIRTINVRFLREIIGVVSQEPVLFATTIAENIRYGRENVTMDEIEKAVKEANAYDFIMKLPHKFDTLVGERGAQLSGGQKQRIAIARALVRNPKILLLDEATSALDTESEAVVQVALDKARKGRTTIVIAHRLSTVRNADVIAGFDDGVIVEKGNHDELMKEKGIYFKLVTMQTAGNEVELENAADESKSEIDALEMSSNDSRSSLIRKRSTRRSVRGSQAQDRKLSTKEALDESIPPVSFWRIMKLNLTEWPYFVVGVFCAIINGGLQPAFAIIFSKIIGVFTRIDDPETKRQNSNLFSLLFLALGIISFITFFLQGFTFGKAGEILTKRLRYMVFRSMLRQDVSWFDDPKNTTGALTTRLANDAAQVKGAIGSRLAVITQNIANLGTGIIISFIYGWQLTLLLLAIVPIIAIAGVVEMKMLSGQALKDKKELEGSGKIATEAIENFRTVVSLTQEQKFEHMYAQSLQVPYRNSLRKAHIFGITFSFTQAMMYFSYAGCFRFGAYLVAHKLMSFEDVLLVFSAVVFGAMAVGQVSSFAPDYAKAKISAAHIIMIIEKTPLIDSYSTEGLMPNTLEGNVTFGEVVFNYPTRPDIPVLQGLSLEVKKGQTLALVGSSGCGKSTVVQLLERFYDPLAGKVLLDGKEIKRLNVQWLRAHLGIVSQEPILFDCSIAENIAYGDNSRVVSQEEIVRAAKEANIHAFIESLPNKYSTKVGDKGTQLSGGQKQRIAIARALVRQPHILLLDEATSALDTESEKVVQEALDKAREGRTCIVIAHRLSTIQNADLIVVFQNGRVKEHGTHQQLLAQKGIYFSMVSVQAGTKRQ

`O=C(NCCCNCc1cc(Cl)cc(Cl)c1)Nc1ccncc1` gave a ΔTm (Trypanosoma brucei [1]) of 3.1 °C.

For `O=C(NCCCNCc1cc(Cl)cc(Cl)c1)Nc1cccs1`, the ΔTm (Trypanosoma brucei [1]) was 7.6 °C, the IC50 [2] was 0.064 µM and the Ratio IC50 [3] was 48. The EC50 [4] was 0.35 µM and the EC50 (HepG2) was 14.5 µM.

With `O=C(NCCCNCc1cc(Cl)cc(Cl)c1)Nc1cccc(O)c1` the ΔTm (Trypanosoma brucei [1]) was 7.7 °C, the IC50 [2] was 0.029 µM and the Ratio IC50 [3] was 187. It also gave an EC50 [4] of 0.17 µM, an EC50 [5] of 12 µM and a Papp [6] of 2.9 ×10⁻⁶ cm/s. For the same compound, the AQ [7] was 0.62.

In the case of `COc1cccc(CNCCCNC(=O)Nc2ccccc2)c1`, the ΔTm (Trypanosoma brucei [1]) is reported as 4.7 °C.

Compound `O=C(NCCCNCc1cc(Cl)cc(Cl)c1)Nc1ccccn1` has a ΔTm (Trypanosoma brucei [1]) of 4.5 °C.

Compound `O=C(NCCCNCc1cc(Cl)cc(Cl)c1)Nc1ccsc1` has a ΔTm (Trypanosoma brucei [1]) of 8.3 °C, an IC50 [2] of 0.028 µM and a Ratio IC50 [3] of 155. For the same compound, the EC50 [4] was 0.22 µM, the EC50 (HepG2) was 13 µM and the Papp [6] was 17.2 ×10⁻⁶ cm/s. The Cmax (Mus musculus [8]) was 3.7 µM, the Tmax [9] was 30 min and the t1/2 (Mus musculus [10]) was 63 min. For the same compound, the AUC (Mus musculus [11]) was 464 µM·min, the Activity [12] was 94% and the EC50 [13] was 0.42 µM. For the same compound, the Activity (Mus musculus [14]) was “Non-toxic”, the AQ [7] was 0.42 and the Time (Mus musculus [15]) was less than 6 h. For the same compound, the inhibition (Trypanosoma brucei [16]) was “Dose-dependent effect”, the selectivity ratio [17] was 55 and the selectivity ratio [18] was 59. For the same compound, the Activity [19] was 80%, the Activity [20] was 63% and the Activity [21] was “inactive”.

Compound `COc1cc(Cl)cc(CNCCCNC(=O)Nc2ccccc2)c1` has a ΔTm (Trypanosoma brucei [1]) of 7.7 °C, an IC50 [2] of 0.045 µM and a Ratio IC50 [3] of 186. The EC50 [4] was 0.33 µM, the EC50 [5] was 20 µM and the Papp [6] was 7.3 ×10⁻⁶ cm/s. The AQ [7] was 0.49.

In the case of `COc1ccc(CNCCCNC(=O)Nc2ccccc2)cc1`, the ΔTm (Trypanosoma brucei [1]) is reported as 1.1 °C.

In the case of `O=C(NCCCNCc1cc(Cl)cc(Cl)c1)Nc1ccc(F)cc1`, the ΔTm (Trypanosoma brucei [1]) is reported as 6.3 °C.

`CCOc1cccc(CNCCCNC(=O)Nc2ccccc2)c1` showed a ΔTm (Trypanosoma brucei [1]) of 2.7 °C.

For `Nc1cccc(NC(=O)NCCCNCc2cc(Cl)cc(Cl)c2)c1`, the ΔTm (Trypanosoma brucei [1]) was 4.3 °C.

Work on `CCOc1ccc(CNCCCNC(=O)Nc2ccccc2)cc1` yielded a ΔTm (Trypanosoma brucei [1]) of 0.5 °C.

For `NCCCC(N)(C(=O)O)C(F)F` (configuration not stated), the inhibition (Trypanosoma brucei [16]) was “inactive”.

For `O=C(NCCCNCc1cc(Cl)cc(Cl)c1Cl)Nc1ccccc1`, the ΔTm (Trypanosoma brucei [1]) was 6.4 °C.

In the case of `CCOc1ccccc1CNCCCNC(=O)Nc1ccccc1`, the ΔTm (Trypanosoma brucei [1]) is reported as 1.1 °C.

`O=C(NCCCNCc1cc(Cl)cc(Cl)c1)Nc1ccccc1O` showed a ΔTm (Trypanosoma brucei [1]) of 8.4 °C, an IC50 [2] of 0.039 µM and a Ratio IC50 [3] of 95. It also gave an EC50 [4] of 0.21 µM and an EC50 (HepG2) greater than 20 µM.

`Nc1ccccc1NC(=O)NCCCNCc1cc(Cl)cc(Cl)c1` gave a ΔTm (Trypanosoma brucei [1]) of 4.7 °C.
